M4 PAM: human M4 muscarinic receptor positive allosteric modulators, primary screen, CHO-K1 cells, Fluo-8 calcium fluorescence; CHO-K1 hM4/Gqi5, ACh EC20; 0% = ACh EC20, 100% = maximal ACh; activation, % at 3 µM; hit rate 0.4% among 360,000; AID 624126, 2012;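 active = activation above its plate's cutoff, the mean activation of sample wells plus 3 SD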
M4 antag: human M4 muscarinic receptor antagonists, primary screen, CHO cells, Fluo-8 calcium fluorescence; inhibition, % at 3 µM; CHO-hM4 cells, ACh EC80; hit rate 0.73% among 360,000; AID 624125, 2012;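 active = inhibition above its plate's cutoff, the mean inhibition of sample wells plus 3 SD, cut at about 27% in these data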;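 note: 0% = acetylcholine EC80 with DMSO and 100% = DMSO without agonist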
CHRM5 PAM: human M5 muscarinic receptor positive allosteric modulators, primary screen, CHO-K1 cells, Fluo-8 calcium fluorescence; activation, % at 3 µM; hit rate 0.3% among 360,000; CHO-K1 hM5, ACh EC20 PAM; 0% = ACh EC20, 100% = ACh EC100; Muscarinic acetylcholine receptor M5 (Homo sapiens), P08912;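 active = activation above the run cutoff, the mean activation of all test compounds plus 3 SD, cut at about 18% in these data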
Target sequence (P08912 whole entry, looked up): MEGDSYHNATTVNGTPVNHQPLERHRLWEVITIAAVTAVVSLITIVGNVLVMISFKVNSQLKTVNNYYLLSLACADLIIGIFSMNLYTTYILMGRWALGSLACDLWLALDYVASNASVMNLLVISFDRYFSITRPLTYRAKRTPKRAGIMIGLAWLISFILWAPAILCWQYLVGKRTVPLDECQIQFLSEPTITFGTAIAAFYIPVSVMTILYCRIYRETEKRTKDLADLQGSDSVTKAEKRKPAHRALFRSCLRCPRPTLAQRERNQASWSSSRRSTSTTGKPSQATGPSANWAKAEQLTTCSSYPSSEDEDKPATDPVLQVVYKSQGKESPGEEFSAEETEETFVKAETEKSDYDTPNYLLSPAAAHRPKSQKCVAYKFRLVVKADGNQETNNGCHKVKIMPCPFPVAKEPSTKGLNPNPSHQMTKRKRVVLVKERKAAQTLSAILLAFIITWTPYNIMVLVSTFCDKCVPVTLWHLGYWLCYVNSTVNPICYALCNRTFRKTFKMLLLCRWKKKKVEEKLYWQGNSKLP
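Assay system: CHO-K1 hM5 cells. Also added: acetylcholine at EC20 concentration, added after compound. Dosing: 3 µM, single dose. Times: compound preincubation 140 s before EC20 acetylcholine addition. Signal: Fluo-8 calcium fluorescence. Measure: % activation relative to EC20 and EC100 ACh responses. Repeats: singlicate, one well per test compound.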
M5 antag: human M5 muscarinic receptor antagonists, primary screen, CHO cells, Fluo-8 calcium fluorescence. Muscarinic acetylcholine receptor M5 (Homo sapiens), P08912. CHO-hM5 cells, ACh EC80. inhibition, % at 3 µM. hit rate 0.59% among 360,000. AID 624040, 2012;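 active = inhibition above a per-plate cutoff, the mean of that plate's test compounds plus 3 SD, cut at about 27% in these data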;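 note: 0% = acetylcholine EC80 with DMSO and 100% = DMSO without agonist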
CHRM5 agonist: human M5 muscarinic receptor agonists, primary screen, CHO-K1 cells, Fluo-8 calcium fluorescence; AID 624037, 2012; Muscarinic acetylcholine receptor M5 (Homo sapiens), P08912; hit rate 0.19% among 360,000; CHO-K1 hM5 cells; 0% DMSO wells, 100% maximal acetylcholine response; activation, % at 3 µM;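 active = activation above the run's mean over test compounds plus 3 SD, cut at about 23% in these data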;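 note: signal is peak over basal fluorescence ratio across the kinetic read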
CHRM4 agonist: human M4 muscarinic receptor agonists, primary screen, CHO-K1 cells, Fluo-8 calcium fluorescence. Muscarinic acetylcholine receptor M4 (Homo sapiens), P08173. CHO-K1 hM4/Gqi5; vehicle 0%, full acetylcholine response 100%. activation, % at 3 µM. hit rate 0.14% among 360,000;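 active = activation above the run mean over all test wells plus 3 SD, cut at about 32% in these data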;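 note: peak over basal fluorescence ratio per well then scaled between controls; 0% = DMSO wells and 100% = acetylcholine at EC100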
The depositor's hits bear a star. Sampled rows, rich in hits. Any-hit rate of the full collection: about 1.8%.

SMILES | M4 PAM | M4 antag | CHRM5 PAM | M5 antag | CHRM5 agonist | CHRM4 agonist
CC(C)Nc1nc(-c2ccccc2CO)c2sccc2n1 | 2 | -24 | -3 | -3 | -2 | 2
O=C(Nc1ccc(NC(=O)c2ccco2)nc1)c1cccnc1 | 21* | -9 | 8 | -8 | -2 | 4
O=P(OC1CCCCC1)(OC1CCCCC1)C(Nc1ccccc1)c1cccnc1 (stereo not drawn) | -9 | 12 | -19 | 31* | 0 | 19
CCS(=O)(=O)c1ccc(O)c(NC(=O)CCCC(=O)O)c1 | -3 | 12 | 2 | -1 | 2 | 0
CCOc1cc(OCC)cc(C(=O)N2CCC[C@H]2C(=O)N2CCC[C@H]2C(=O)N[C@@H](C)c2ccccc2)c1 | 6 | 1 | -2 | 2 | 2 | 1
CC(C)C(=O)N1CCC1(C)C(=O)Nc1ccc(-n2cncn2)cc1 (stereo not drawn) | 0 | 9 | 3 | 25 | 0 | 1
Cc1cc([N+](=O)[O-])ccc1-c1ccc(/C=N/NC(=O)c2ccc(Br)o2)o1 | 1 | -9 | -3 | -4 | 246* | 0
COc1ccccc1N1CCN(C2CCCN(C(=O)c3oc(C)cc3C)C2)CC1 (stereo not drawn) | -1 | 0 | -14 | 57* | -8 | 1
COc1ccc(-c2c[n+]3c(n2-c2ccccc2)SCC3)cc1 | -12 | 22 | 6 | 0 | -17 | 0
COc1ccccc1CNC(=O)C(=O)Nc1ccc(C(=O)N2CCC(C)CC2)cc1 | 3 | -10 | 3 | 0 | 1 | 3
Cc1cc(Br)cn2c(Cc3ccccc3)c(-c3ccccc3)nc12 | -5 | -5 | -5 | -5 | 0 | -2
COc1ccc(-n2nc3c(N4CCC(C(=O)N5CCC(C)CC5)CC4)nnc(C)c3c2C)cc1 | -12 | 20 | -15 | 43* | -5 | 1
CCOc1ccc(NC(=O)CN2CCN(CC(=O)Nc3ccc(C(N)=O)cc3)CC2)cc1 | -1 | -1 | -4 | 4 | -2 | 2
Cc1cccc(C)c1-n1cccc1/C=C1/C(=N)N2C(=NC1=O)SN=C2S(C)(=O)=O | -11 | 8 | -18 | 19 | -10 | -1
CCC(=O)Nc1ccc2c(c1)nc(CCNC(=O)c1ccco1)n2C | -4 | 1 | -1 | 15 | -2 | 1
CC(=O)Nc1nc(-c2ccc3c(c2)CC(C)N3C(=O)C2CC2)c(C)s1 (stereo not drawn) | -8 | -6 | -3 | 3 | -3 | 2
O=C(CCn1c(=S)[nH]c2ccccc2c1=O)NCC1CCCO1 (stereo not drawn) | 19* | -25 | -4 | -3 | 2 | 1
O=C(N/N=C/c1cn(-c2cccs2)nc1-c1ccccc1)c1ccccc1O | -14 | 15 | -17 | 28* | 2 | 12
O=c1c2ccccc2n2c(-c3cccc(F)c3)nnc2n1Cc1ccccc1 | 21* | 1 | -3 | 9 | -1 | 1
O=C(C1CC1)N1c2ccccc2Sc2ccccc21 | -12 | 6 | -14 | 9 | -23 | -2
Cc1cccc(C)c1NC(=O)C(=O)NCC1CCCN1S(=O)(=O)c1ccccc1 (stereo not drawn) | -12 | 17 | -7 | 6 | 2 | 0
CCOC(=O)C1(Cc2ccc(Cl)cc2)CCN(C(C)Cc2ccc(O)c(OC)c2)CC1 (stereo not drawn) | -12 | 17 | -15 | 30* | 5 | 12
O=C1NC[C@@H](CCCCN2CCN(CCc3ccc(O)cc3)C(=O)C2=O)N(Cc2ccccc2)C1=O | 4 | -5 | -2 | 0 | -2 | 1
CCCCN(C(=O)C1CCC1)c1c(N)n(CCC)c(=O)[nH]c1=O | 1 | 4 | 4 | 4 | 0 | 0
Cc1cccc(NC(=O)CC2NC3CCCCC3NC2=O)c1 (stereo not drawn) | 1 | 8 | 24* | -5 | -8 | 0
SMILES | M4 PAM | M4 antag | CHRM5 PAM | M5 antag | CHRM5 agonist | CHRM4 agonist
CC(=O)c1ccc(NC(=S)NC(C)c2ccc(Cl)cc2Cl)cc1 (stereo not drawn) | -8 | 14 | -15 | 29* | 14 | 24
OC(CCN1CCCCC1)(c1ccccc1)C1C[C@@H]2C=C[C@H]1C2 (stereo partly drawn) | -17 | 99* | -18 | 98* | -1 | 1
Cc1ccc(Nc2nc(-c3c(C)nc4ccccn34)cs2)cc1 | -31 | 27* | -20 | 19 | -6 | 10
O=C(COc1ccccc1F)OCC(=O)c1ccc([N+](=O)[O-])cc1 | -4 | 5 | 0 | 5 | -2 | 0
COc1ccc(C(=O)COC(=O)C2COc3ccccc3O2)cc1F (stereo not drawn) | 15 | -2 | 3 | 8 | -1 | 3
COc1ccc(C(C(=O)OCCN(C)C)c2ccccc2)cc1 (stereo not drawn) | -9 | 6 | -13 | 22 | -12 | 1
CC(=O)CC(=O)Nc1ccc(Nc2ccccc2)cc1 | -12 | 30* | -2 | -1 | 0 | 2
O=C(NC(Cc1ccccc1)C(=O)O)/C(=C/c1ccc(Br)cc1)NC(=O)c1ccc(Br)o1 (stereo not drawn) | 19* | -1 | -5 | 9 | -4 | 0
CCc1ccc(NC(=O)CNCc2ccc(OC)c(OC)c2)cc1 | 5 | 6 | -1 | 4 | -4 | 1
COc1ccc(Cl)cc1C(=O)NNC(=O)CNC(=O)c1ccco1 | 9 | -1 | 4 | 9 | -1 | 2
CCN(CC)c1ccc(/C=C/C(=O)C2C(=O)C=C(C)OC2=O)cc1 (stereo not drawn) | -21 | 21 | -28 | 42* | 184* | 49*
CS(=O)(=O)N(CC(=O)N1CCCCCC1)c1cccc([N+](=O)[O-])c1 | -4 | -6 | 18* | -9 | -2 | 1
COc1ccc(Cc2nnc(NC(=O)c3cccc(F)c3)s2)cc1OC | 2 | -6 | -2 | -3 | -2 | 2
Cc1cccc(NC(=O)COC(=O)c2cccc3c2C(=O)c2ccccc2C3=O)c1C | -32 | 57* | -18 | 30* | -2 | -1
CCN(CC)CCOC(=O)C(c1ccccc1)c1ccccc1 | -17 | 54* | -18 | 98* | -1 | 2
Cc1cccc(N2C(=O)c3cccc4cccc(c34)C2=O)c1 | 2 | -3 | 1 | 5 | 1 | 1
